Screens (PubChem)
ABCG2 inh = ABCG2 efflux pump inhibitors, primary screen, multiplex with ABCB1, IgMXP3 cells, flow cytometry; JC-1 efflux; inhibition, % at 6.6 µM; 0.1% of 190,000 active; AID 1325, 2008;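 active = inhibition above 80%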;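 also: 0% = DMSO and 100% = nicardipine control wells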
Target sequence (Q9UNQ0 whole entry, looked up): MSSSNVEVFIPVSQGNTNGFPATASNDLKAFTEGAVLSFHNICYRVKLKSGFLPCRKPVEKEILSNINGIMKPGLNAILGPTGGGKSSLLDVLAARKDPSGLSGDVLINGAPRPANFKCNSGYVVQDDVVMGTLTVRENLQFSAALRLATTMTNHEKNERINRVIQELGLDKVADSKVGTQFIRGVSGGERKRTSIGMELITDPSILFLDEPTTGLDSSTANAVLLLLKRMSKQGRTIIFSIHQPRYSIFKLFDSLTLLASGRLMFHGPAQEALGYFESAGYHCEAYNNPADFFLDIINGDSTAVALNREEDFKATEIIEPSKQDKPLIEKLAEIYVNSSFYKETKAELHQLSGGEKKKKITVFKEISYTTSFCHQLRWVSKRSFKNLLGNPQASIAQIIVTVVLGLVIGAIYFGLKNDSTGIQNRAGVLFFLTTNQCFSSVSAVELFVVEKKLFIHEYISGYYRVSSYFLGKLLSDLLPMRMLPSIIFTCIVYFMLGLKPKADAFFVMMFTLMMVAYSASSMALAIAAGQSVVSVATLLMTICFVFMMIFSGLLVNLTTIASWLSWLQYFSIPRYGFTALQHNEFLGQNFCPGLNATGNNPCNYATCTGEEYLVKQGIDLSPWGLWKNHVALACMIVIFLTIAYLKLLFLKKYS
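Read-out basis: Efflux inhibition in percent versus controls | Test system: ABCG2 IgMXP3 and barcoded ABCB1 CCRF-Adr cell mix | Quantity: 3 million cells/mL in well | Schedule: 10 min at 25 °C | Control set: Nicardipine as high control, DMSO as low control | Reagent: JC-1 as fluorescent efflux pump substrate | Signal: Flow cytometry of retained JC-1 fluorescence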
GSH bead fluor = compound fluorescence on glutathione beads, profiling panel, artefact control, biophysical, 488/530 nm, flow cytometry. AID 1776, 2009. fluorescence (KMESF) at 10 µM. GSH beads flow cytometry, compound fluorescence 488/530 nm; active compounds read high. 0.25% of 190,000 active; in the data active = fluorescence above about 89;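 also: glutathione beads carrying GST-tagged Bcl family fusion proteins plus one bare bead set; values are compound well signal with DMSO vehicle wells as background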
Lmaj promast = Leishmania major promastigote growth inhibition, primary screen; Leishmania major promastigotes, resazurin fluorescence viability; 9% of 200,000 active; inhibition, % at 10 µM;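 also: promastigotes grown with compound for 44 hours at 28 °C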
Avidin bead fluor = green autofluorescence of compounds with avidin beads – biophysical, 488/530 nm, flow cytometry, artefact control, profiling panel; AID 1775, 2009; fluorescence (KMESF) at 10 µM; compound fluorescence 488/530 nm; active compounds read high; 0.38% of 220,000 active; in the data active = fluorescence above about 47
ABCB1 inh = ABCB1 efflux pump inhibitors, primary screen, cell-based, multiplex, flow cytometry, ABCG2 counter-screen. CCRF-Adr cells, JC-1 efflux. inhibition, % at 6.6 µM. 0.067% of 190,000 active. AID 1326, 2008; in the data active = inhibition above about 40%;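 also: 0% = vehicle and 100% = reference inhibitor; higher value means more JC-1 retained so stronger ABCB1 efflux block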
PKD1 kinase inh = inhibitors of human PKD1 kinase, biochemical, fluorescence polarization; PKD1 kinase fluorescence polarization assay; AID 797, 2007; Serine/threonine-protein kinase D1 (Homo sapiens), Q15139; 0.056% of 200,000 active; inhibition, % (concentration not given with the values)
Starred values were filed as active, the others as inactive. This excerpt belongs to a sample that is enriched for hits. Rule as the data show it, unless noted: active = inhibition above about 50%; inactive = the rest.

Screening C/C(=N\NC(=S)Nc1ccc(F)cc1)c1ccc2c(c1)OCCO2 returned ABCG2 inh -7, GSH bead fluor 9, Lmaj promast 77*, Avidin bead fluor 11, ABCB1 inh 0 and PKD1 kinase inh -5.
For O=C(Nc1ccccc1)C1=C[C@@H](C2CCCCC2)C[C@@H](OCc2ccc(CO)cc2)O1 the results were ABCG2 inh 15, GSH bead fluor 20, Lmaj promast 97*, Avidin bead fluor 5, ABCB1 inh 3 and PKD1 kinase inh 8.
For COc1ccc(CN(C)CC(=O)NC(=O)NCc2ccccc2)c(OC)c1 the results were ABCG2 inh 5, GSH bead fluor 9, Lmaj promast 4, Avidin bead fluor 4, ABCB1 inh 1 and PKD1 kinase inh 3.
For O=C1OC(/C=C/c2ccc(Cl)cc2Cl)=NC/1=C\c1cccs1 the results were ABCG2 inh 1, GSH bead fluor 8, Lmaj promast -9, Avidin bead fluor 5, ABCB1 inh 2 and PKD1 kinase inh -5.
`Cc1ccc(NC(=S)NC(C)(C)C)c([N+](=O)[O-])c1` gave Avidin bead fluor 6.
Screening Cn1c(CN2CCN(C(=O)c3ccccc3Cl)CC2)nc2cc([N+](=O)[O-])ccc21 returned ABCG2 inh 40, GSH bead fluor 9, Lmaj promast -4, Avidin bead fluor 10, ABCB1 inh 4 and PKD1 kinase inh 3.
`O=C1CSc2ccc(C(=O)NCC(c3ccco3)N3CCCCC3)cc2N1` (centres undefined) gave ABCG2 inh 3, GSH bead fluor 71, Lmaj promast 10, Avidin bead fluor 50*, ABCB1 inh 0 and PKD1 kinase inh -3.
`Cc1ccc(CNS(=O)(=O)NCc2cccs2)cc1` gave ABCG2 inh 4, GSH bead fluor 11, Lmaj promast -5, Avidin bead fluor 12, ABCB1 inh 0 and PKD1 kinase inh -6.
Screening COc1ccc(Nc2nc3c(C)cccn3c(=O)c2C=NCc2ccccc2)cc1 returned ABCG2 inh 6, GSH bead fluor 15, Lmaj promast 63*, Avidin bead fluor 8, ABCB1 inh 1 and PKD1 kinase inh -1.
`CCN(CC)CCCOc1ccc(Cl)c(Cl)c1` gave ABCG2 inh 0, GSH bead fluor 10, Lmaj promast 83*, Avidin bead fluor 6, ABCB1 inh 0 and PKD1 kinase inh 4.
Screening COc1ccc(C)cc1S(=O)(=O)N(CC(=O)Nc1cccc([N+](=O)[O-])c1)c1ccccc1 returned ABCG2 inh 8, GSH bead fluor 10, Lmaj promast 56*, Avidin bead fluor 11, ABCB1 inh 1 and PKD1 kinase inh -5.
`Cc1nc2ccccc2nc1CN1CCC(CO)(CC2CCCCO2)CC1` (centres undefined) gave ABCG2 inh 2, GSH bead fluor 11, Lmaj promast 69*, Avidin bead fluor 3, ABCB1 inh 1 and PKD1 kinase inh -5.
COc1ccc([N+](=O)[O-])cc1NC(=O)C1CCCCC1C(=O)O (centres undefined) was read as ABCG2 inh 2, GSH bead fluor 11, Lmaj promast -4, Avidin bead fluor 3, ABCB1 inh 1 and PKD1 kinase inh -5.
O=C(NCc1ccco1)/C(=C/c1cccc(C(F)(F)F)c1)c1nc2ccccc2[nH]1 was read as ABCG2 inh 1, GSH bead fluor 11, Lmaj promast 80*, Avidin bead fluor 4, ABCB1 inh 0 and PKD1 kinase inh -2.
CCOC(=O)Oc1ccc(C(=O)OCCCN(C)C)cc1OC was read as ABCG2 inh 1, GSH bead fluor 10, Lmaj promast -1, Avidin bead fluor 4, ABCB1 inh 1 and PKD1 kinase inh 4.
`CC(C)NS(=O)(=O)c1ccc(CCC(=O)NCc2cccnc2)cc1` gave ABCG2 inh 1, GSH bead fluor 10, Lmaj promast -8, Avidin bead fluor 8, ABCB1 inh 0 and PKD1 kinase inh 2.
Screening O=C(O)c1ccc2c(c1)C(=O)N(N1C(=O)c3ccccc3C1=O)C2=O returned ABCG2 inh 2, GSH bead fluor 111*, Lmaj promast 47, Avidin bead fluor 24, ABCB1 inh 3 and PKD1 kinase inh -8.
For O=S(=O)(c1ccc2ccccc2c1)N1CCN(C(=S)Nc2ccc(F)cc2)CC1 the results were ABCG2 inh 0, GSH bead fluor 9, Lmaj promast 2, Avidin bead fluor 5, ABCB1 inh 1 and PKD1 kinase inh -3.
`COc1ccc(-c2cc(-c3ccc(Br)cc3)nc3ncnn23)cc1OC` gave ABCG2 inh 0, GSH bead fluor 38, Lmaj promast 19, Avidin bead fluor 6, ABCB1 inh 0 and PKD1 kinase inh 3.
Screening CN(C)CCCNC(=S)N1CCn2c(nc3ccccc32)C1 returned ABCG2 inh -5, GSH bead fluor 5, Lmaj promast 51*, Avidin bead fluor 13, ABCB1 inh 0 and PKD1 kinase inh 5.
Cc1ccccc1-n1c(SCC(N)=O)nc2sc(-c3ccccc3)cc2c1=O was read as ABCG2 inh 25, GSH bead fluor 15, Lmaj promast 21, Avidin bead fluor 10, ABCB1 inh 13 and PKD1 kinase inh 3.
Screening CCOC(=O)C1CCN(Cc2ccccc2C)CC1 returned ABCG2 inh 0, GSH bead fluor 28, Lmaj promast 89*, Avidin bead fluor 12, ABCB1 inh 0 and PKD1 kinase inh -6.
CCc1ccc(C(C)NC(=O)C2(C)CC2(Br)Br)cc1 (centres undefined) was read as ABCG2 inh 4, GSH bead fluor 24, Lmaj promast 54*, Avidin bead fluor 11, ABCB1 inh 1 and PKD1 kinase inh -5.
COc1ccccc1/C=C/C=N/N1CCN(Cc2ccc(Cl)cc2)CC1 was read as ABCG2 inh 2, GSH bead fluor 9, Lmaj promast 85*, Avidin bead fluor 10, ABCB1 inh 1 and PKD1 kinase inh -2.
For O=C(COC(=O)[C@@H]1CC(O)CN1S(=O)(=O)c1ccc2c(c1)OCCO2)Nc1ccccc1F (some centres undefined) the results were ABCG2 inh 0, GSH bead fluor 18, Lmaj promast -10, Avidin bead fluor 24, ABCB1 inh 0 and PKD1 kinase inh -1.
`Clc1nc(-c2ccccn2)nc2scc(-c3ccccc3)c12` gave ABCG2 inh 5, GSH bead fluor 6, Lmaj promast 66*, Avidin bead fluor 14, ABCB1 inh 0 and PKD1 kinase inh -9.
